Bioassay records as filed in PubChem BioAssay.
This is one part of a sample in which hits are shown more often than they occur.
A1 inh – inhibitors of the anti-apoptotic protein A1, read as caspase activation | AID 2462 | MEF A1-2A-BIM cells, Caspase-Glo 3/7 luminescence, 3 h; percent of clofoctol response, vehicle zero | caspase activation, % (concentration not given with the values) | 330,000 tested, 0.066% active;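 active = over half of replicate activation scores above 10%, or exactly half above 10 with the replicate mean above 10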
CHOP inhibitor – inhibitors of CHOP induction in ER stress response. CHO-K1 CHOP-promoter luciferase, tunicamycin-induced, 15-18 h. inhibition, % at 10 µM. 220,000 tested, 3.8% active. AID 2732;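 active = compounds that reduced the stress-induced luciferase reporter signal by more than about 70% of percent inhibition, limit read from the data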
UPR XBP1 act – adaptive UPR (XBP1) activation. CHO-XBP1 luciferase reporter, IRE1-XBP1 UPR activation, luminescence; percent of tunicamycin response, DMSO as zero. AID 463104. activation, % at 20 µM. 330,000 tested, 0.33% active;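 active = versus positive control, 20 µM dose yields 30% or more activation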
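Assay system: IRE1-XBP1 luciferase reporter CHO line. Input: 1000 cells/well. Buffer or medium: F12 with 10% serum. Doses: 20 µM, 1% DMSO. Times: overnight seeding at 37 °C, 6 h compound treatment at 37 °C. Technique: Steady-Glo luciferase glow luminescence, 10 min after reagent addition.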
UPR CHOP act – activators of apoptotic arm of unfolded protein response (CHOP) | activation, % at 10 µM | CHO-CHOP luciferase reporter, UPR activation, luminescence; percent of tunicamycin response over DMSO baseline | 330,000 tested, 0.34% active;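 active = at 10 µM dose, activation of 40% or more, normalized to positive control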
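System: CHO-CHOP luciferase reporter cell line; amount: 500 cells/well; buffer or medium: F12 medium containing 10% fetal bovine serum; incubation: 6 h compound exposure at 37 °C after overnight seeding; measured by: luciferase luminescence after 10 min with Steady-Glo reagent; evaluation: % reporter activation, DMSO baseline versus tunicamycin full activation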
Each line names hits and unclear results; the compound was inactive in the other large screens.

CC(O)CNc1nc2sc3c(c2c(=O)n1CCc1ccccc1)CCCCC3 (stereo not drawn)	CHOP inhibitor 91
N#CC(c1cccc(Cl)c1)c1ccc2c(C(F)(F)F)cc(C(F)(F)F)nc2n1 (stereo not drawn)	CHOP inhibitor 102
CC(C)N1CCC(N2CCN(Cc3ccc(-c4ccc(Cl)cc4)o3)CC2CCO)CC1 (stereo not drawn)	none
COc1cccc(OC)c1C(=O)NC(C)C12CC3CC(CC(C3)C1)C2 (stereo not drawn)	none
O=C(c1cnn2c(C(F)(F)F)cc(-c3cccs3)nc12)N1CCN(Cc2ccccc2)CC1	CHOP inhibitor 70
CN1C(=O)Cc2cc(S(=O)(=O)Nc3ccc(Cl)cc3)ccc21	none (no result: CHOP inhibitor)
CC(C)NC(=O)N(C)C[C@H]1Oc2ccc(NS(=O)(=O)c3ccccc3)cc2C(=O)N([C@H](C)CO)C[C@H]1C	none (no result: CHOP inhibitor)
NS(=O)(=O)c1ccc(CCNc2ncnc3c2c(-c2ccccc2)cn3-c2ccc(F)cc2)cc1	CHOP inhibitor 74.6
COc1ccc(C(=O)c2ccc(Br)cc2)cc1	CHOP inhibitor 76
CCn1cc(CN2CCc3c([nH]c4ccccc34)C2c2ccc(F)c(OC)c2)c(C)n1 (stereo not drawn)	CHOP inhibitor 70.3
CCc1ccn2cc(-c3ccc4c(c3)OCO4)nc2c1	CHOP inhibitor 78
O=C(Cn1ncc2c1-c1ccccc1OC2)Nc1ccc(S(=O)(=O)N2CCCCC2)cc1	CHOP inhibitor 86.4
Cc1ccc(NS(=O)(=O)c2ccc3[nH]c(=O)sc3c2)cc1	none
O=C(OCC(=O)c1c[nH]c2ccccc12)c1cc2ccccc2cc1O	CHOP inhibitor 72.6
CSC(N)=NCCC[C@H](N)C(=O)O	none (no result: A1 inh, UPR XBP1 act, UPR CHOP act)
Cc1ccc(C)n1-n1c(C)nc2sc3c(c2c1=O)CCCCC3	CHOP inhibitor 79
C=CCn1c(O)c(N=NC(=S)Nc2ccccc2F)c2ccccc21	none
CCCCCC1CC(CC(=O)NC(=S)Nc2ccc([N+](=O)[O-])cc2)C(=O)O1 (stereo not drawn)	CHOP inhibitor 85.0
Nc1c2c(nn1-c1ccccc1)CCC2	none (no result: CHOP inhibitor)
CCn1c(SCC(=O)Nc2cc(C)on2)nc2sc3c(c2c1=O)CCCC3	CHOP inhibitor 107.3
O=C(O)C1CCN(C(=O)c2ccc3c(c2)OCO3)CC1	none (no result: CHOP inhibitor)
CCOc1cc(/C=C(\C#N)C(=O)Nc2ccccn2)ccc1O	none (no result: CHOP inhibitor)
CCOC(=O)CS(=O)(=O)c1nc(-c2ccccc2)cc(C(F)(F)F)n1	A1 inh 8.7 (no result: CHOP inhibitor)
CC(C)Sc1nnc(SCC(=O)NCCCN2CCCC2=O)s1	none (no result: CHOP inhibitor)
CN(C(=O)COc1ccccc1C(=O)NCCOc1ccccc1)c1ccccc1	CHOP inhibitor 79
C=CCNc1nc2c(c(=O)[nH]c(=O)n2C)n1CCCCC	CHOP inhibitor 71.0
N#CC(C(=O)Nc1ccc(Cl)cc1)=C1Nc2ccccc2N1	CHOP inhibitor 90.1
COc1cccc(C2C(C(N)=O)=C(C)Nc3nc(CCCO)nn32)c1 (stereo not drawn)	none (no result: CHOP inhibitor)
CCN(CC)CCCNC(=O)c1nn2c(C(F)(F)F)cc(-c3ccccc3)nc2c1Cl	none (no result: CHOP inhibitor)
CCC(C)Sc1nnc(CNC(=O)C23CC4CC(CC(C4)C2)C3)n1C1CCCCC1 (stereo not drawn)	CHOP inhibitor 94.8
CC1(C)Cc2c(sc3nc(N/N=C/c4ccccc4)[nH]c(=O)c23)CO1	CHOP inhibitor 81.2
CCOC(=O)c1c(C)[nH]c(C(=O)OCC(=O)Nc2ccc(OC)c(Cl)c2)c1C	CHOP inhibitor 87
Cc1cc(C)cc(-c2nc(-c3ccncc3)no2)c1	CHOP inhibitor 84.5
O=C1N(Nc2ccccc2)C(c2ccc(Br)cc2)C12CCCCC2 (stereo not drawn)	CHOP inhibitor 73
COc1cc(/C=C2\C(=O)ON=C2c2ccccc2)cc(OC)c1OC	none
COc1cccc(-c2cc(C(=O)Nc3c(C)nn(Cc4ccccc4)c3C)no2)c1	none
COc1cccc(N2CCN(C3CC(=O)N(c4ccc(F)c(Cl)c4)C3=O)CC2)c1 (stereo not drawn)	CHOP inhibitor 71.0
CC(=O)Nc1cccc(C(=O)/C=C/c2ccc(C)cc2)c1	none
Cc1ccc(N2C(=NC(=O)c3ccccc3)SC3CS(=O)(=O)CC32)cc1 (stereo not drawn)	none (no result: CHOP inhibitor)
CCCCC(=O)Nc1nn(CC)c2nc3c(C)cccc3cc12	none (no result: CHOP inhibitor)
S=C(NNc1ccnc2cc(Cl)ccc12)Nc1ccccc1Cl	CHOP inhibitor 96
CC(C(=O)N1CCN(c2ccc(Cl)cc2)CC1)c1ncc(C(F)(F)F)cc1Cl (stereo not drawn)	CHOP inhibitor 71.0
O=C(Nc1ccc(S(=O)(=O)NC2=NCCCCC2)cc1)c1ccc(Cl)c([N+](=O)[O-])c1	none (no result: CHOP inhibitor)
CN(C)c1ccc(C(C(=O)NC2CCCC2)N(C(=O)c2csnn2)C2CC2)cc1 (stereo not drawn)	none (no result: CHOP inhibitor)
CCn1c(=O)c(=O)[nH]c2cc(C(=O)N(C)Cc3ccc(OC)c(F)c3)ccc21	none (no result: CHOP inhibitor)
CC(C)[C@@H]1CC[C@@H](C)c2c(-c3ccccc3)n[nH]c21	CHOP inhibitor 92
C=CCn1c(SCCCc2ccccc2)nc2c1c(=O)[nH]c(=O)n2C	CHOP inhibitor 77.0
Cn1c(SCC(=O)Nc2cccc(Br)c2)nnc1-c1cc2ccccc2o1	CHOP inhibitor 91 (no result: A1 inh)
O=C(c1cc(-c2ccccc2Cl)on1)N1CCCC1	none (no result: CHOP inhibitor)
CCN(C[C@H]1N[C@@](C)(C(=O)OC)[C@H]2C(=O)N(C)C(=O)[C@@H]12)C(=O)Nc1ccccc1	none (no result: CHOP inhibitor)
CN(C)/C=C/C(=O)c1ccc(Br)s1	none
O=C(N/C=C/c1ccccc1)Nc1ccc(Cl)cc1	CHOP inhibitor 87
O=C(Nc1ncc(Cc2ccccc2Cl)s1)c1ccc([N+](=O)[O-])cc1	none
CC(C)C(NS(=O)(=O)c1cccc(C(F)(F)F)c1)C(=O)NCc1cccs1 (stereo not drawn)	none (no result: CHOP inhibitor)
CCOc1ccc(OCCC(=O)OCC(=O)NC2CCCCC2)cc1	none (no result: CHOP inhibitor)
CCOC(=O)C(CCCOc1ccc(C)cc1)C(=O)OCC	CHOP inhibitor 95
CSc1ccccc1NC(=O)COc1ccc(Cl)cc1C	CHOP inhibitor 83.0
COCCn1c(=NC(=O)c2ccc(S(=O)(=O)N3CCOCC3)cc2)sc2cc(S(N)(=O)=O)ccc21	none (no result: CHOP inhibitor)
CC(=O)N1CCOc2ccc(S(=O)(=O)N3CCC(C)CC3)cc21	none (no result: CHOP inhibitor)
CC(=O)N(C(C)=O)N1C(=O)/C(=C/c2ccc(Cl)cc2)SC1=S	CHOP inhibitor 91
NC(=O)c1c(-c2ccc(Cl)cc2Cl)csc1NC(=O)Cc1ccccc1	CHOP inhibitor 73.0 (no result: UPR XBP1 act, UPR CHOP act)
N/C(=N\c1nc2ccccc2o1)NC(=O)c1ccccc1NC(=O)c1ccccc1	none
COc1ccc(-c2ccc(-c3noc(-c4ccccc4F)n3)c(OC)n2)cc1	CHOP inhibitor 74 (no result: A1 inh, UPR XBP1 act, UPR CHOP act)
CCCCCCCN1CCN=C1N(C)C	none (no result: CHOP inhibitor)
CCC(C)Sc1nc2c(c(=O)[nH]1)C(c1cccs1)C1=C(CCCC1=O)N2 (stereo not drawn)	CHOP inhibitor 82
